Laboratory results as given in ChEMBL document CHEMBL1143366, “Synthesis and antitumor activity of novel enediyne-linked pyrrolo[2,1-c][1,4]benzodiazepine hybrids” (Bioorg Med Chem, 2009).
Active and inactive are the calls of the source. The rule behind the calls is not given here.

Tests used:
[1] = system: HEK-293T; assay: Induction of apoptosis in human 293T cells assessed as change in morphology after 24 hrs; assay type: functional, cell-based
How it was run: (§1)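 293T cells (5×10⁵/well) were grown for one day, then treated for 24 h with 4 µM agent or graded concentrations. Morphology was photographed by phase-contrast microscopy at 200×.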

[2] = system: BT-549; assay: Cytotoxicity against human BT549 cells after 24 hrs by MTT assay; assay type: functional; settings: BT-549, 24 h
[3] = system: IGROV-1; assay: Cytotoxicity against human IGROV1 cells after 24 hrs by MTT assay; assay type: functional; settings: IGROV-1, 24 h
[4] = system: NCI-H1355; assay: Cytotoxicity against human NCI-H1355 cells assessed as survival at 4 uM after 24 hrs by MTT assay; assay type: functional; settings: NCI-H1355, 24 h, read-out: Survival
How it was run: (§2)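 Cells seeded at 2500 cells/well, incubated overnight, then exposed to agents at 4 µM for 24 h. Medium replaced with MTT dye, 2 h at 37 °C. Formazan dissolved in DMSO, absorbance read at 540 nm. Survival expressed as % of untreated control.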

[5] = system: SW-620; assay: Cytotoxicity against human SW620 cells after 24 hrs by MTT assay; assay type: functional; settings: SW-620, 24 h
[6] = system: HEK-293T; assay: Induction of apoptosis in human 293T cells assessed as necrotic cells at 2 uM after 24 hrs using annexin V-FITC/propidium iodide staining by FACS; assay type: functional
How it was run: (§3)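 293T cells were treated for 24 h with 4 µM agent or graded concentrations, then harvested by trypsinization and centrifugation. Annexin V-FITC was added to 10⁶ cells per sample, with simultaneous PI staining. About 10,000 cells per group were analysed by flow cytometry, with annexin V⁺/PI⁻ scored as early apoptotic.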

[7] = system: HEK-293T; assay: Induction of apoptosis in human 293T cells assessed as degradation of caspase 3 at 4 uM after 24 hrs by Western blot analysis; assay type: functional, cell-based
How it was run: (§4)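 293T cells were exposed for 24 h to graded concentrations (0, 1, 2 and 4 µM shown) or to 4 µM agent. Cell lysates were immunoblotted for caspase-3 (CPP32) and p53, with actin as the loading control. Primary antibody ran 2 h at room temperature or overnight at 4 °C, then HRP secondary 1 h at room temperature, with chemiluminescent detection.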

[8] = system: OVCAR-8; assay: Cytotoxicity against human OVCAR8 cells after 24 hrs by MTT assay; assay type: functional; settings: OVCAR-8, 24 h
[9] = system: MOLT-4; assay: Cytotoxicity against human MOLT4 cells after 24 hrs by MTT assay; assay type: functional; settings: MOLT-4, 24 h
[10] = system: HEK-293T; assay: Induction of apoptosis in human 293T cells assessed as decrease in p53 protein expression at 4 uM after 24 hrs by Western blot analysis; assay type: functional, cell-based; how it was run: as §4
[11] = system: MCF7; assay: Cytotoxicity against human MCF7 cells assessed as survival at 4 uM after 24 hrs by MTT assay; assay type: functional; settings: MCF7, 24 h, read-out: Survival; how it was run: as §2
[12] = Cytotoxicity against human 293T cells assessed as survival at 4 uM after 24 hrs by MTT assay; assay type: cell-based, HEK-293T; settings: read-out: Survival; how it was run: as §2
[13] = system: HEK-293T; assay: Induction of apoptosis in human 293T cells assessed as early apoptotic cells at 1 uM after 24 hrs using annexin V-FITC/propidium iodide staining by FACS; assay type: functional; how it was run: as §3
[14] = system: HEK-293T; assay: Induction of apoptosis in human 293T cells assessed as early apoptotic cells at 4 uM after 24 hrs using annexin V-FITC/propidium iodide staining by flow cytometry; assay type: functional; how it was run: as §3
[15] = system: MCF7; assay: Cytotoxicity against human MCF7 cells after 24 hrs by MTT assay; assay type: functional; settings: MCF7, 24 h
[16] = system: HEK-293T; assay: Induction of apoptosis in human 293T cells assessed as degradation of caspase 3 after 24 hrs by Western blot analysis; assay type: functional, cell-based; how it was run: as §4
[17] = system: HEK-293T; assay: Induction of apoptosis in human 293T cells assessed as decrease in p53 protein expression at 1 uM after 24 hrs by Western blot analysis; assay type: functional, cell-based; how it was run: as §4
[18] = system: RPMI-8226; assay: Cytotoxicity against human RPMI8226 cells after 24 hrs by MTT assay; assay type: functional; settings: RPMI-8226, 24 h
[19] = system: HEK-293T; assay: Induction of apoptosis in human 293T cells assessed as early apoptotic cells at 2 uM after 24 hrs using annexin V-FITC/propidium iodide staining by FACS; assay type: functional; how it was run: as §3
[20] = system: CCRF-CEM; assay: Cytotoxicity against human CCRF-CEM cells after 24 hrs by MTT assay; assay type: functional
[21] = system: SK-MEL-2; assay: Cytotoxicity against human SK-MEL-2 cells after 24 hrs by MTT assay; assay type: functional; settings: SK-MEL-2, 24 h
[22] = system: OVCAR-3; assay: Cytotoxicity against human OVCAR-3 cells after 24 hrs by MTT assay; assay type: functional; settings: OVCAR-3, 24 h
[23] = system: A2058; assay: Cytotoxicity against human A2058 cells assessed as survival at 4 uM after 24 hrs by MTT assay; assay type: functional; settings: A2058, 24 h, read-out: Survival; how it was run: as §2
[24] = system: CAKI-1; assay: Cytotoxicity against human Caki1 cells after 24 hrs by MTT assay; assay type: functional; settings: CAKI-1, 24 h
[25] = system: A-375; assay: Cytotoxicity against human A375 cells assessed as survival at 4 uM after 24 hrs by MTT assay; assay type: functional; settings: A-375, 24 h, read-out: Survival; how it was run: as §2
[26] = system: T47D; assay: Cytotoxicity against human T47D cells after 24 hrs by MTT assay; assay type: functional
[27] = system: HEK-293T; assay: Induction of apoptosis in human 293T cells assessed as necrotic cells at 4 uM after 24 hrs using annexin V-FITC/propidium iodide staining by flow cytometry; assay type: functional; how it was run: as §3
[28] = system: MDA-MB-435; assay: Cytotoxicity against human MDA-MB-435 cells after 24 hrs by MTT assay; assay type: functional; settings: MDA-MB-435, 24 h
[29] = system: HEK-293T; assay: Induction of apoptosis in human 293T cells at 4 uM after 24 hrs using annexin V-FITC staining by FACS; assay type: functional; how it was run: as §3
[30] = system: RXF 393; assay: Cytotoxicity against human RXF393 cells after 24 hrs by MTT assay; assay type: functional; settings: RXF 393, 24 h
[31] = system: HEK-293T; assay: Induction of apoptosis in human 293T cells assessed as DNA repair deficiency at > 2 uM; assay type: functional, cell-based; how it was run: as §4
[32] = system: HEK-293T; assay: Induction of apoptosis in human 293T cells assessed as necrotic cells at 1 uM after 24 hrs using annexin V-FITC/propidium iodide staining by FACS; assay type: functional; how it was run: as §3
[33] = Cell cycle arrest in human 293T cells assessed as accumulation at sub-G1 phase at 4 uM after 24 hrs using propidium iodide staining by FACS; assay type: functional, cell-based; settings: HEK-293T
How it was run: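 293T cells exposed to 4 µM agents for 24 h, harvested by trypsinization and fixed in 50% cold ethanol at −20 °C. Washed in PBS, then RNase A (100 µg/mL) for 20 min at 37 °C. DNA content of 10,000 events read by flow cytometry. Result is % of cells in the sub-G1 peak.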

[34] = system: HEK-293T; assay: Induction of apoptosis in human 293T cells assessed as change in morphology at 4 uM after 24 hrs; assay type: functional, cell-based; how it was run: as §1

With `COc1cc2c(cc1OCCCC#Cc1ccccc1C#Cc1ccccc1)N=C[C@@H]1CCCN1C2=O` the Activity [1] was “Dose-dependent effect”, the GI50 [2] was 641 nM and the GI50 [3] was 549 nM. For the same compound, the viability at 4 µM [4] was 87.7%, the GI50 [5] was 478 nM and the Activity [6] was 14.5%. For the same compound, the Activity [7] was “Active”, the GI50 [8] was 394 nM and the GI50 [9] was 648 nM. For the same compound, the Activity [10] was “Active”, the viability at 4 µM [11] was 49.7% and the viability at 24 h, 4 µM [12] was 28.7%. For the same compound, the Activity [13] was 2.1%, the Activity [14] was 1.5% and the GI50 [15] was 305 nM. For the same compound, the Activity [16] was “Dose-dependent effect”, the Activity [17] was “inactive” and the GI50 [18] was 285 nM. It also gave an Activity [19] of 2.2%, a GI50 [20] of 422 nM and a GI50 [21] of 924 nM. The GI50 [22] was 520 nM, the viability at 4 µM [23] was 47.2% and the GI50 [24] was 485 nM. It also gave a viability at 4 µM [25] of 22.3%, a GI50 [26] of 779 nM and an Activity [27] of 17.4%. It also gave a GI50 [28] of 468 nM, an Activity [29] of 25.4% and a GI50 [30] of 686 nM. The Activity [31] was “Active”, the Activity [32] was 13.7% and the Activity [33] was 14.5%.

For `COc1cc2c(cc1OCCCCC#Cc1ccccc1C#Cc1ccccc1)N=C[C@@H]1CCCN1C2=O`, the viability at 4 µM [4] was 75.2%, the viability at 4 µM [11] was 85.2% and the viability at 24 h, 4 µM [12] was 19.2%. For the same compound, the viability at 4 µM [23] was 49.5%, the viability at 4 µM [25] was 28.3% and the Activity [33] was 13.2%.

Work on `COc1cc2c(cc1OCC#Cc1ccccc1C#Cc1ccccc1)N=C[C@@H]1CCCN1C2=O` yielded a viability at 4 µM [4] of 70.9%, a viability at 4 µM [11] of 48.9% and a viability at 24 h, 4 µM [12] of 48.9%. The viability at 4 µM [23] was 46.1%, the viability at 4 µM [25] was 13.1% and the Activity [33] was 6.3%.

For `COc1cc2c(cc1O)N=C[C@@H]1CCCN1C2=O`, the viability at 4 µM [4] was 73.9%, the viability at 4 µM [11] was 72.3% and the viability at 24 h, 4 µM [12] was 68.9%. For the same compound, the viability at 4 µM [23] was 63.4%, the viability at 4 µM [25] was 50.2% and the Activity [33] was 10%.

Compound `COc1cc2c(cc1OC/C=C/COCC#Cc1ccccc1C#Cc1ccccc1)N=C[C@@H]1CCCN1C2=O` has a viability at 4 µM [4] of 67.4%, a viability at 4 µM [11] of 70.4% and a viability at 24 h, 4 µM [12] of 48.4%. It also gave a viability at 4 µM [23] of 43%, a viability at 4 µM [25] of 42.9% and an Activity [33] of 13.9%.

`COc1cc2c(cc1OCC=CCOCCC#Cc1ccccc1C#Cc1ccccc1)N=C[C@@H]1CCCN1C2=O` showed a viability at 4 µM [4] of 71%, a viability at 4 µM [11] of 83.8% and a viability at 24 h, 4 µM [12] of 60.7%. It also gave a viability at 4 µM [23] of 84.5%, a viability at 4 µM [25] of 85.7% and an Activity [33] of 13.3%.

Work on `COc1cc2c(cc1OC/C=C\COCC#Cc1ccccc1C#Cc1ccccc1)N=C[C@@H]1CCCN1C2=O` yielded a viability at 4 µM [4] of 44%, a viability at 4 µM [11] of 44% and a viability at 24 h, 4 µM [12] of 44%. For the same compound, the viability at 4 µM [23] was 39.1%, the viability at 4 µM [25] was 33.9% and the Activity [33] was 15.6%.

In the case of `COc1cc2c(cc1OCCCCCCNC(=O)c1cc3ccccc3[nH]1)N=C[C@@H]1CCCN1C2=O`, the Activity [7] is reported as “Active”, the Activity [34] is reported as “Active” and the Activity [10] is reported as “Active”. It also gave an Activity [29] of 19.4%.

Work on `COc1cc2c(cc1OC/C=C/COCCC#Cc1ccccc1C#Cc1ccccc1)N=C[C@@H]1CCCN1C2=O` yielded a viability at 4 µM [4] of 85.2%, a viability at 4 µM [11] of 59.2% and a viability at 24 h, 4 µM [12] of 35.2%. It also gave a viability at 4 µM [23] of 46.2%, a viability at 4 µM [25] of 33.4% and an Activity [33] of 13.6%.
